Source: ChEMBL document CHEMBL4190306, “Synthesis and structure-activity relationship study of novel 3-heteroarylcoumarins based on pyridazine scaffold as selective MAO-B inhibitors” (Eur J Med Chem, 2017)

What was measured:
[1] = molecular target: T1, Amine oxidase [flavin-containing] B (Homo sapiens, UniProt P27338); assay: Inhibition of human recombinant MAO-B expressed in baculovirus infected BTI-TN5B1-4 cells using p-tyramine as substrate assessed as reduction in H2O2 production at 100 uM preincubated for 15 mins followed by substrate addition measured after 15 mins by Amplex red dye based fluorescence assay relative to control; conditions: 0.25 h
T1 sequence (P27338 whole entry): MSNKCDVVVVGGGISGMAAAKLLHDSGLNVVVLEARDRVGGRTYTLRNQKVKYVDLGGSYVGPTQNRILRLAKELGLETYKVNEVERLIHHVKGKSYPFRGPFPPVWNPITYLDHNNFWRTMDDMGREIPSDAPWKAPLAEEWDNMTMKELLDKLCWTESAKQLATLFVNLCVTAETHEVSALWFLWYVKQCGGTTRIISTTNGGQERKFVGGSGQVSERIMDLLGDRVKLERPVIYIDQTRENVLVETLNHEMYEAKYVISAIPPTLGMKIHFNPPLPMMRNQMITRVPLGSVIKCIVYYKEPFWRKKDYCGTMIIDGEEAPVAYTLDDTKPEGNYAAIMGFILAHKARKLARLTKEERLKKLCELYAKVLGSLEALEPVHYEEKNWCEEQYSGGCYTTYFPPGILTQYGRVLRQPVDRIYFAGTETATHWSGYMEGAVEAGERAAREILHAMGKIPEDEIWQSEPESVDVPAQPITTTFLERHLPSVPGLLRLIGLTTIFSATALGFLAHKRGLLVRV

[2] = molecular target: T2, Amine oxidase [flavin-containing] A (Homo sapiens, UniProt P21397); assay: Inhibition of human recombinant MAO-A expressed in baculovirus infected BTI-TN5B1-4 cells using p-tyramine as substrate assessed as reduction in H2O2 production at 100 uM preincubated for 15 mins followed by substrate addition measured after 15 mins by Amplex red dye based fluorescence assay; conditions: 0.25 h
T2 sequence (P21397 whole entry): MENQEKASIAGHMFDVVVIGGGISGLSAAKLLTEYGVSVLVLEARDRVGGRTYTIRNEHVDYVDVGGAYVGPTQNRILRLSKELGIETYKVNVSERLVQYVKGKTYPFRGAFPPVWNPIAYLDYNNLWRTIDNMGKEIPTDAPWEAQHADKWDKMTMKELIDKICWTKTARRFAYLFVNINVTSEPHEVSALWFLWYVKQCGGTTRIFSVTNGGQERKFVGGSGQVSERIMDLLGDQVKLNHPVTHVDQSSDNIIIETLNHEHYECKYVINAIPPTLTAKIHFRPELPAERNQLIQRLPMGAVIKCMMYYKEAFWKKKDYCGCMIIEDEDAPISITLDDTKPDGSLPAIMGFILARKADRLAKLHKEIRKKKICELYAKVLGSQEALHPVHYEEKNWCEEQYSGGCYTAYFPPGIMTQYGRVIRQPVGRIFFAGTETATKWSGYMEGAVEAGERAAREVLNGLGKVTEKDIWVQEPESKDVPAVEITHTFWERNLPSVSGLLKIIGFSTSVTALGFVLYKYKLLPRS
Procedure, shortened: (§1)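 Microsomal hMAO-A (1.1 µg protein) or hMAO-B (7.5 µg protein) from baculovirus-infected insect cells was used, with each amount adjusted to an oxidation rate of 165±2 pmol p-tyramine/min. Enzyme and test drug in 0.5M sodium phosphate pH 7.4 were pre-incubated 15 min at 37 °C. The reaction was started with final 200 µM Amplex Red, 1 U/mL HRP and 1 mM p-tyramine. Resorufin fluorescence (ex 545/em 590 nm) was followed for 15 min at 37 °C, background without enzyme was subtracted, and controls received vehicle.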

SH-SY5Y [3] = assay: Cytotoxicity against human SH-SY5Y cells at 10 uM after 24 hrs by MTT assay; type: cell-based
Procedure, shortened: (§2)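 SH-SY5Y neuroblastoma cells were seeded at 1.10⁶/mL and incubated overnight. Compounds in DMSO (1%) were added, with 1% DMSO-treated cells as negative control, for 24 h. MTT solution (5 mg/ml in PBS, 10%) was then added for 2 h at 37 °C, and the crystals were dissolved in DMSO. A540 was read, and viability was taken as % of negative-control absorbance.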

[4] = molecular target: T1, Amine oxidase [flavin-containing] B; assay: Inhibition of human recombinant MAO-B expressed in baculovirus infected BTI-TN5B1-4 cells using p-tyramine as substrate assessed as reduction in H2O2 production preincubated for 15 mins followed by substrate addition measured after 15 mins by Amplex red dye based fluorescence assay; type: cell-based
Homo sapiens = species: Homo sapiens; assay: Selectivity index, ratio of IC50 for human recombinant MAO-A expressed in baculovirus infected BTI-TN5B1-4 cells to IC50 for human recombinant MAO-B expressed in baculovirus infected BTI-TN5B1-4 cells
Procedure, shortened: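 IC50 values for hMAO-A and hMAO-B were obtained in the same p-tyramine/Amplex Red assay (15 min pre-incubation, 37 °C, 15 min fluorescence read). Each IC50 came from linear least-squares regression of % inhibition versus log molar concentration, using 4–6 concentrations giving 20–80% inhibition. Selectivity was taken as IC50(MAO-A)/IC50(MAO-B).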

[5] = molecular target: T1, Amine oxidase [flavin-containing] B; assay: Inhibition of human recombinant MAO-B expressed in baculovirus infected BTI-TN5B1-4 cells using p-tyramine as substrate assessed as reduction in H2O2 production at 100 uM preincubated for 15 mins followed by substrate addition measured after 15 mins by Amplex red dye based fluorescence assay; conditions: 0.25 h; procedure, shortened: as §1
SH-SY5Y [6] = assay: Cytotoxicity against human SH-SY5Y cells at 20 uM after 24 hrs by MTT assay; type: cell-based; procedure, shortened: as §2

Compound	inhibition at 100 µM [1]	inhibition (INH) [2]	Activity (SH-SY5Y [3])	IC50 [4]	Ratio IC50 (Homo sapiens)	inhibition (INH) [5]	Activity (SH-SY5Y [6])
COc1ccc2cc(-c3ccc(OC)nn3)c(=O)oc2c1	45 to 50%	Not Active	Non-Toxic	–	–	–	–
COc1ccc2oc(=O)c(-c3ccc(OC)nn3)cc2c1	–	Not Active	Non-Toxic	11.1 µM	> 9	–	–
Cc1ccc2cc(-c3ccc(Cl)nn3)c(=O)oc2c1	–	Not Active	Non-Toxic	2.51 µM	> 39.8	–	–
COc1ccc(-c2cc3cc(C)ccc3oc2=O)nn1	–	Not Active	Non-Toxic	17.6 µM	> 5.7	–	–
COc1ccc2oc(=O)c(-c3ccc(Cl)nn3)cc2c1	–	Not Active	Non-Toxic	8.8 µM	> 11.4	–	–
COc1ccc2cc(-c3ccc(Cl)nn3)c(=O)oc2c1	–	Not Active	Non-Toxic	19.2 µM	> 5.2	–	–
COc1ccc(-c2cc3cccc(C)c3oc2=O)nn1	–	Not Active	Non-Toxic	5.35 µM	> 18.7	–	–
COc1ccc2oc(=O)c(-c3ccc(Br)nn3)cc2c1	–	Not Active	Non-Toxic	0.56 µM	> 179	–	–
COc1cccc2cc(-c3ccc(Br)nn3)c(=O)oc12	–	Not Active	Non-Toxic	12.8 µM	> 7.8	–	–
Cc1ccc2oc(=O)c(-c3ccc(Cl)nn3)cc2c1	–	Not Active	Non-Toxic	13.5 µM	> 7.4	–	–
Cc1cccc2cc(-c3ccc(Cl)nn3)c(=O)oc12	–	Not Active	Non-Toxic	22.7 µM	> 4.4	–	–
Cc1cccc2cc(-c3ccc(Br)nn3)c(=O)oc12	–	Not Active	Non-Toxic	2.64 µM	> 37.9	–	–
COc1ccc(-c2cc3cccc(OC)c3oc2=O)nn1	–	Not Active	Non-Toxic	–	–	Not Active	Toxic
COc1cccc2cc(-c3ccc(Cl)nn3)c(=O)oc12	–	Not Active	Non-Toxic	30.1 µM	> 3.3	–	–
COc1ccc2cc(-c3ccc(Br)nn3)c(=O)oc2c1	–	Not Active	Non-Toxic	3.05 µM	> 32.8	–	–
Cc1ccc2cc(-c3ccc(Br)nn3)c(=O)oc2c1	–	Not Active	Non-Toxic	0.75 µM	> 133	–	–
Cc1ccc2oc(=O)c(-c3ccc(Br)nn3)cc2c1	–	Not Active	Non-Toxic	2.16 µM	> 46.3	–	–
COc1ccc(-c2cc3ccc(C)cc3oc2=O)nn1	–	Not Active	Non-Toxic	13.5 µM	> 7.4	–	–
